Source: PMC8268672 (Bioorganic Chemistry, 2021)
≈ marks a conversion by molar mass, not a printed value. Read-outs that look alike come from different tables or passages of the source.

What was measured:
[1] = system: Vaccinia virus; assay: microbe, parasite or virus in culture; format: cell-based; conditions: Orthopoxvirus vaccinia, HEL, read-out: Antiviral EC50, Vaccinia virus
[2] = system: Human Coronavirus (229E); assay: CPE reduction assay in HEL cells; format: cell-based; conditions: read-out: Antiviral EC50, Human Coronavirus (229E)
[3] = system: Escherichia coli (ATCC 8739); assay: MIC, broth microdilution; format: cell-based; conditions: ATCC8739, read-out: Minimum inhibitory concentration (MIC), EC
Outline: (§1)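 Broth microdilution per CLSI in Mueller-Hinton broth, using two-fold serial dilutions of test compound and reference drugs from 512 to 0.25. Bacterial broth cultures were grown 2-6 h to 0.5 McFarland turbidity, then diluted with sterile solution to the final inoculum. MIC is reported in µg/mL.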

[4] = system: Yellow Fever virus; assay: microbe, parasite or virus in culture; format: cell-based; conditions: Yellow fever virus, Vero, read-out: Antiviral EC50, Yellow Fever virus
[5] = system: Sindbis virus; assay: CPE reduction assay in Vero cells; format: cell-based; conditions: read-out: Antiviral EC50, Sindbis virus
[6] = system: Madin Darby canine kidney (MDCK) cells; conditions: dog
[7] = system: Pseudomonas aeruginosa (MCCB 0035); assay: Agar disk diffusion, inhibition zone; format: cell-based; conditions: 100 µg/8 mm disc, triplicate, mean ± SD
[8] = system: Candida albicans (NCIM 2087); assay: Agar disk diffusion, inhibition zone; format: cell-based; conditions: 100 µg/8 mm disc, triplicate, mean ± SD
[9] = system: Influenza A/H1N1 A/Ned/378/05; assay: CPE reduction assay in MDCK cells; format: cell-based; conditions: Influenza A virus
[10] = system: Aspergillus fumigatus (NCIM 2081); assay: Agar disk diffusion, inhibition zone; format: cell-based; conditions: 100 µg/8 mm disc, triplicate, mean ± SD
[11] = system: Influenza B B/Ned/537/05; assay: CPE reduction assay in MDCK cells; format: cell-based; conditions: Influenza B virus, read-out: Antiviral EC50, Influenza B B/Ned/537/05, MTS
[12] = system: Adeno virus-2; assay: CPE reduction assay in HEL cells; format: cell-based; conditions: read-out: Antiviral EC50, Adeno virus-2
[13] = system: Cryptococcus neoformans (ATCC 9011); assay: Agar disk diffusion, inhibition zone; format: cell-based; conditions: 100 µg/8 mm disc, triplicate, mean ± SD
[14] = system: Vero cells; conditions: Vero cell cultures; microscopically detectable alteration of normal cell morphology
[15] = system: Aspergillus niger (NCIM 2191); assay: Agar disk diffusion, inhibition zone; format: cell-based; conditions: 100 µg/8 mm disc, triplicate, mean ± SD
Outline: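 For the fungal strain, discs soaked in test compound solution (DMSO stock diluted with distilled water) sat on seeded Mueller-Hinton agar. Clotrimazole was the reference. Incubation ran 48 h at 35 °C, in triplicate. Zone of growth inhibition recorded in mm as the mean diameter around each disc.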

[16] = system: Coxsackie virus B4; assay: CPE reduction assay in Vero cells; format: cell-based; conditions: Enterovirus B, read-out: Antiviral EC50, Coxsackie virus B4
[17] = system: Klebsiella aerogenes (NCIM-2098); assay: MIC, broth microdilution; format: cell-based; conditions: NCIM2098, read-out: Minimum inhibitory concentration (MIC), KA
Outline: (§2)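 Antibacterial MICs by CLSI broth microdilution in Mueller-Hinton broth. Test compounds and standard drugs are serially diluted two-fold from 512 to 0.25. The bacterial broth culture is grown 2-6 h to a 0.5 McFarland turbidity, then adjusted with sterile solution to the final inoculum.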

[18] = system: Salmonella typhimurium (NCIM-2501); assay: Agar disk diffusion, inhibition zone; format: cell-based; conditions: 100 µg/8 mm disc, triplicate, mean ± SD
[19] = system: Escherichia coli (ATCC 8739); assay: Agar disk diffusion, inhibition zone; format: cell-based; conditions: 100 µg/8 mm disc, triplicate, mean ± SD
Outline: (§3)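 Agar disk diffusion on Mueller-Hinton agar plates seeded with a standard bacterial suspension. Test compound stock in DMSO, diluted with distilled water; 8 mm sterile filter-paper discs soaked in the solution. Ampicillin was the reference. Plates incubated at 35 °C for 24 h, in triplicate. Read-out is the average inhibition-zone diameter (mm) around each disc.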

[20] = system: Reovirus-1; assay: CPE reduction assay in Vero cells; format: cell-based; conditions: read-out: Antiviral EC50, Reovirus-1
[21] = system: Punta Toro virus; assay: CPE reduction assay in Vero cells; format: cell-based; conditions: read-out: Antiviral EC50, Punta Toro virus
[22] = system: Klebsiella aerogenes (NCIM-2098); assay: Agar disk diffusion, inhibition zone; format: cell-based; conditions: 100 µg/8 mm disc, triplicate, mean ± SD
[23] = system: Bacillus cereus (NCIM-2458); assay: MIC, broth microdilution; format: cell-based; conditions: NCIM2458, read-out: Minimum inhibitory concentration (MIC), BC
Outline: as §1

[24] = system: Staphylococcus aureus (ATCC 29213); assay: MIC, broth microdilution; format: cell-based; conditions: ATCC29213, read-out: Minimum inhibitory concentration (MIC), SA
Outline: as §2

[25] = system: Bacillus cereus (NCIM-2458); assay: Agar disk diffusion, inhibition zone; format: cell-based; conditions: 100 µg/8 mm disc, triplicate, mean ± SD
[26] = system: Human embryonic lung (HEL) cells; conditions: HEL cell cultures; microscopically detectable alteration of normal cell morphology
[27] = system: MT4 cells; conditions: MT4 cell cultures; colorimetric MTT cell viability assay
[28] = system: Pseudomonas aeruginosa (MCCB 0035); assay: MIC, broth microdilution; format: cell-based; conditions: read-out: Minimum inhibitory concentration (MIC), PA
Outline: as §1

[29] = system: Aspergillus fumigatus (NCIM 2081); assay: MIC, broth microdilution; format: cell-based; conditions: NCIM2081, read-out: Minimum inhibitory concentration (MIC), AF
Outline: (§4)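 Antifungal MICs by CLSI broth microdilution in Sabouraud liquid medium. Test compounds and standard drugs are serially diluted two-fold from 512 to 0.25. The fungal broth culture is grown 24 h at 35 °C to a 0.5 McFarland turbidity, then adjusted with sterile solution to the final inoculum.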

[30] = system: Aspergillus niger (NCIM 2191); assay: MIC, broth microdilution; format: cell-based; conditions: NCIM2191, read-out: Minimum inhibitory concentration (MIC), AN
Outline: as §4

[31] = system: Cryptococcus neoformans (ATCC 9011); assay: MIC, broth microdilution; format: cell-based; conditions: ATCC9011, read-out: Minimum inhibitory concentration (MIC), CN
Outline: as §4

[32] = system: Staphylococcus aureus (ATCC 29213); assay: Agar disk diffusion, inhibition zone; format: cell-based; conditions: 100 µg/8 mm disc, triplicate, mean ± SD
Outline: as §3

[33] = system: Candida albicans (NCIM 2087); assay: MIC, broth microdilution; format: cell-based; conditions: NCIM2087, read-out: Minimum inhibitory concentration (MIC), CA
Outline: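 CLSI broth microdilution in Sabouraud liquid medium, with test compound two-fold serially diluted from 512 to 0.25. Fungal broth culture grown 24 h at 35 °C to 0.5 McFarland turbidity, then adjusted with sterile solution to a final […] inoculum. MIC expressed in µg/mL.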

[34] = system: Para-influenza-3 virus; assay: CPE reduction assay in Vero cells; format: cell-based, Parainfluenza-3 virus; conditions: Vero, read-out: Antiviral EC50, Para-influenza-3 virus
[35] = system: Streptococcus pneumonia (ATCC 49619); assay: Agar disk diffusion, inhibition zone; format: cell-based; conditions: 100 µg/8 mm disc, triplicate, mean ± SD
[36] = system: Influenza A/H3N2 A/HK/7/87; assay: CPE reduction assay in MDCK cells; format: cell-based; conditions: Influenza A virus
[37] = system: Lactobacillus casei (NCIM-2651); assay: Agar disk diffusion, inhibition zone; format: cell-based; conditions: 100 µg/8 mm disc, triplicate, mean ± SD
[38] = read-out: Antiviral EC50, Influenza A/H1N1 A/Ned/378/05, MTS
[39] = read-out: Antiviral EC50, Influenza A/H1N1 A/Ned/378/05, visual CPE score
[40] = read-out: Antiviral EC50, Influenza A/H3N2 A/HK/7/87, MTS
[41] = read-out: Antiviral EC50, Influenza A/H3N2 A/HK/7/87, visual CPE score

Row | SMILES | EC50 [1] [µM] | EC50 [2] [µM] | MIC [3] [µg/mL] | EC50 [4] [µM] | EC50 [5] [µM] | Cytotoxicity, Minimum cytotoxic conc. [6] [µM] | Diameter of growth inhibition zone, PA [7] [mm] | Diameter of growth inhibition zone, CA [8] [mm] | EC50 [9, 38] [µM] | EC50 [9, 39] [µM] | Diameter of growth inhibition zone, AF [10] [mm] | EC50 [11] [µM] | EC50 [12] [µM] | Diameter of growth inhibition zone, CN [13] [mm] | Minimum cytotoxic conc. [14] [µM] | Diameter of growth inhibition zone, AN [15] [mm] | EC50 [16] [µM] | MIC [17] [µg/mL] | Diameter of growth inhibition zone, ST [18] [mm] | Diameter of growth inhibition zone, EC [19] [mm] | further results
1 | Cc1ccc(S(=O)(=O)N2C(=O)CSC2c2ccc(O)cc2)cc1 (stereo not drawn) [5m, 2-(4-Hydroxyphenyl)-3-[(4-methylphenyl)sulfonyl]-1,3-thiazolidin-4-one] | > 100 | > 100 | 16 (≈ 45.8 µM) | > 100 | > 100 | >100 | 15.2 ± 0.96 | 15 ± 0.35 | > 100 | > 100 | 10 ± 1.2 | > 100 | > 100 | 13 ± 1.4 | >100 | 13 ± 0.6 | > 100 | 64 (≈ 183 µM) | 12 ± 0.4 | 15.9 ± 0.23 | EC50 [20]: > 100 µM; EC50 [21]: > 100 µM; Diameter of growth inhibition zone, KA [22]: 10 ± 0.4 mm; MIC [23]: 64 µg/mL (≈ 183 µM); MIC [24]: 32 µg/mL (≈ 91.6 µM); Diameter of growth inhibition zone, BC [25]: 10 ± 0.6 mm; Minimum cytotoxic conc. [26]: >100 µM; Minimum cytotoxic conc. [27]: >125 µM; MIC [28]: 16 µg/mL (≈ 45.8 µM); MIC [29]: 128 µg/mL (≈ 366 µM); MIC [30]: 64 µg/mL (≈ 183 µM); MIC [31]: 64 µg/mL (≈ 183 µM); Diameter of growth inhibition zone, SA [32]: 13 ± 0.63 mm; MIC [33]: 32 µg/mL (≈ 91.6 µM); EC50 [34]: > 100 µM; Diameter of growth inhibition zone, SP [35]: 12 ± 2.1 mm; EC50 [36, 40]: > 100 µM; EC50 [36, 41]: > 100 µM; Diameter of growth inhibition zone, LC [37]: 14 ± 0.64 mm
2 | Cc1ccc(S(=O)(=O)N2C(=O)CSC2c2ccc([N+](=O)[O-])cc2)cc1 (stereo not drawn) [5q, 3-[(4-Methylphenyl)sulfonyl]-2-(4-nitrophenyl)-1,3-thiazolidin-4-one] | > 100 | > 100 | 16 (≈ 42.3 µM) | > 100 | > 100 | >100 | 18 ± 1.2 | 23 ± 1.2 | > 100 | > 100 | 21 ± 0.63 | > 100 | > 100 | 19 ± 1.3 | >100 | 22 ± 0.46 | > 100 | 32 (≈ 84.6 µM) | 10 ± 1.1 | 17 ± 1.2 | EC50 [20]: > 100 µM; EC50 [21]: > 100 µM; Diameter of growth inhibition zone, KA [22]: 12 ± 0.4 mm; MIC [23]: 32 µg/mL (≈ 84.6 µM); MIC [24]: 32 µg/mL (≈ 84.6 µM); Diameter of growth inhibition zone, BC [25]: 12 ± 0.6 mm; Minimum cytotoxic conc. [26]: >100 µM; Minimum cytotoxic conc. [27]: >125 µM; MIC [28]: 32 µg/mL (≈ 84.6 µM); MIC [29]: 4 µg/mL (≈ 10.6 µM); MIC [30]: 4 µg/mL (≈ 10.6 µM); MIC [31]: 2 µg/mL (≈ 5.28 µM); Diameter of growth inhibition zone, SA [32]: 18 ± 1.2 mm; MIC [33]: 4 µg/mL (≈ 10.6 µM); EC50 [34]: > 100 µM; Diameter of growth inhibition zone, SP [35]: 10 ± 0.45 mm; EC50 [36, 40]: > 100 µM; EC50 [36, 41]: > 100 µM; Diameter of growth inhibition zone, LC [37]: 14 ± 0.4 mm
3 | Cc1ccc(S(=O)(=O)N2C(=O)CSC2c2ccc(Cl)cc2)cc1 (stereo not drawn) [5g, 2-(4-Chlorophenyl)-3-[(4-methylphenyl)sulfonyl]-1,3-thiazolidin-4-one] | > 100 | > 100 | 4 (≈ 10.9 µM) | > 100 | > 100 | >100 | 24 ± 1.5 | 20 ± 1.5 | > 100 | > 100 | 13 ± 0.63 | > 100 | > 100 | 12 ± 1.8 | >100 | 18 ± 1.1 | > 100 | 32 (≈ 87 µM) | 12 ± 0.9 | 23 ± 0.32 | EC50 [20]: > 100 µM; EC50 [21]: > 100 µM; Diameter of growth inhibition zone, KA [22]: 12 ± 0.12 mm; MIC [23]: 8 µg/mL (≈ 21.7 µM); MIC [24]: 4 µg/mL (≈ 10.9 µM); Diameter of growth inhibition zone, BC [25]: 18 ± 0.33 mm; Minimum cytotoxic conc. [26]: >100 µM; Minimum cytotoxic conc. [27]: >125 µM; MIC [28]: 8 µg/mL (≈ 21.7 µM); MIC [29]: 16 µg/mL (≈ 43.5 µM); MIC [30]: 8 µg/mL (≈ 21.7 µM); MIC [31]: 16 µg/mL (≈ 43.5 µM); Diameter of growth inhibition zone, SA [32]: 22 ± 0.63 mm; MIC [33]: 8 µg/mL (≈ 21.7 µM); EC50 [34]: > 100 µM; Diameter of growth inhibition zone, SP [35]: 12 ± 1.43 mm; EC50 [36, 40]: > 100 µM; EC50 [36, 41]: > 100 µM; Diameter of growth inhibition zone, LC [37]: 14 ± 0.4 mm
